From ChEMBL document CHEMBL3046592, “Organophosphorus derivatives containing piperazine dithiosemicarbazones as chemotherapeutants against fungal pathogens of sugarcane” (2005)
≈ marks a conversion by molar mass, not a printed value.

Key:
Format in all cases: functional
Conditions in all cases: 168 h
Colletotrichum falcatum [1] = assay: Fungicidal activity against Glomerella tucumanensis assessed as mycelial inhibition at 10 ppm at 28 +/- 2 degC measured after 7 days by food poison technique
Summary of the method: (§1)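 Poisoned-food test on oatmeal agar. The compound was dissolved in 0.5 cm3 of solvent and mixed into the medium to give the stated ppm. Controls received the same amount of solvent only. A 5 mm mycelial disk, cut from the periphery of a 2-week-old culture, was placed at the plate centre. Plates were incubated 7 days at 28 ± 2 °C, in triplicate. Percent inhibition = (dc − dt)/dc × 100, using mean colony diameters of control (dc) and treatment (dt).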

Curvularia pallescens [2] = assay: Fungicidal activity against Cochliobolus pallescens assessed as mycelial inhibition at 100 ppm at 28 +/- 2 degC measured after 7 days by food poison technique; summary of the method: as §1
Colletotrichum falcatum [3] = assay: Fungicidal activity against Glomerella tucumanensis assessed as mycelial inhibition at 100 ppm at 28 +/- 2 degC measured after 7 days by food poison technique; summary of the method: as §1
Fusarium oxysporum [4] = assay: Fungicidal activity against Fusarium oxysporum assessed as mycelial inhibition at 1000 ppm at 28 +/- 2 degC measured after 7 days by food poison technique; summary of the method: as §1
Curvularia pallescens [5] = assay: Fungicidal activity against Cochliobolus pallescens assessed as mycelial inhibition at 1000 ppm at 28 +/- 2 degC measured after 7 days by food poison technique; summary of the method: as §1
Fusarium oxysporum [6] = assay: Fungicidal activity against Fusarium oxysporum assessed as mycelial inhibition at 10 ppm at 28 +/- 2 degC measured after 7 days by food poison technique; summary of the method: as §1
Fusarium oxysporum [7] = assay: Fungicidal activity against Fusarium oxysporum assessed as mycelial inhibition at 100 ppm at 28 +/- 2 degC measured after 7 days by food poison technique; summary of the method: as §1
Curvularia pallescens [8] = assay: Fungicidal activity against Cochliobolus pallescens assessed as mycelial inhibition at 10 ppm at 28 +/- 2 degC measured after 7 days by food poison technique; summary of the method: as §1
Colletotrichum falcatum [9] = assay: Fungicidal activity against Glomerella tucumanensis assessed as mycelial inhibition at 1000 ppm at 28 +/- 2 degC measured after 7 days by food poison technique; summary of the method: as §1
Curvularia pallescens [10] = assay: Fungicidal activity against Cochliobolus pallescens assessed as mycelial inhibition at 28 +/- 2 degC measured after 7 days by food poison technique
Colletotrichum falcatum [11] = assay: Fungicidal activity against Glomerella tucumanensis assessed as mycelial inhibition at 28 +/- 2 degC measured after 7 days by food poison technique
Fusarium oxysporum [12] = assay: Fungicidal activity against Fusarium oxysporum assessed as mycelial inhibition at 28 +/- 2 degC measured after 7 days by food poison technique

Compound	inhibition at 10 ppm (Colletotrichum falcatum [1]) [%]	inhibition at 100 ppm (Curvularia pallescens [2]) [%]	inhibition at 100 ppm (Colletotrichum falcatum [3]) [%]	inhibition at 1000 ppm (Fusarium oxysporum [4]) [%]	inhibition at 1000 ppm (Curvularia pallescens [5]) [%]	inhibition at 10 ppm (Fusarium oxysporum [6]) [%]	inhibition at 100 ppm (Fusarium oxysporum [7]) [%]	inhibition at 10 ppm (Curvularia pallescens [8]) [%]	inhibition at 1000 ppm (Colletotrichum falcatum [9]) [%]	MIC (Curvularia pallescens [10]) [µg/mL]	MIC (Colletotrichum falcatum [11]) [µg/mL]	MIC (Fusarium oxysporum [12]) [µg/mL]
CCOP(=O)(OCC)S/C(=N\N=C\c1ccc([N+](=O)[O-])cc1)N1CCN(/C(=N\N=C\c2ccc([N+](=O)[O-])cc2)SP(=O)(OCC)OCC)CC1	25.8	58.2	40.8	62.6	89.2	27.5	40.2	35.6	65.2	–	–	–
S=C(N/N=C/c1ccccc1Cl)N1CCN(C(=S)N/N=C/c2ccccc2Cl)CC1	21.2	47.3	30.8	69.2	66.2	25.5	42	27.4	60.3	–	–	–
CCOP(=O)(OCC)S/C(=N/N=C/c1ccccc1Cl)N1CCN(/C(=N\N=C\c2ccccc2Cl)SP(=O)(OCC)OCC)CC1	55.2	86.8	70.6	100	88.2	56.8	82.4	47.7	85.6	–	–	–
S=C(N/N=C/c1ccc(Cl)cc1)N1CCN(C(=S)N/N=C/c2ccc(Cl)cc2)CC1	24.8	49.2	35.4	64.8	68.4	28.7	41.6	38.5	68.2	–	–	–
CCOP(=O)(OCC)S/C(=N/N=C/c1ccc(Cl)cc1)N1CCN(/C(=N\N=C\c2ccc(Cl)cc2)SP(=O)(OCC)OCC)CC1	42.5	88.2	72.8	100	100	37.8	76.2	66.6	100	1000 (≈ 1.33 mM)	1000 (≈ 1.33 mM)	1000 (≈ 1.33 mM)
S=C(N/N=C/c1ccccc1)N1CCN(C(=S)N/N=C/c2ccccc2)CC1	14.1	32.1	28.9	48.8	57.4	14.3	25.6	20.6	53.6	–	–	–
CCOP(=O)(OCC)S/C(=N/N=C/c1ccccc1)N1CCN(/C(=N\N=C\c2ccccc2)SP(=O)(OCC)OCC)CC1	25.8	49.5	40.2	66.5	75	24.8	35.6	32.8	73.4	–	–	–
COc1ccc(/C=N/NC(=S)N2CCN(C(=S)N/N=C/c3ccc(OC)cc3)CC2)cc1	22.1	45.8	37.6	66.8	67.2	35.3	40.2	28.6	65.9	–	–	–
CCOP(=O)(OCC)S/C(=N/N=C/c1ccc(OC)cc1)N1CCN(/C(=N\N=C\c2ccc(OC)cc2)SP(=O)(OCC)OCC)CC1	36.4	80.5	58.6	100	100	53.2	70.6	42.2	100	1000 (≈ 1.35 mM)	1000 (≈ 1.35 mM)	1000 (≈ 1.35 mM)
O=[N+]([O-])c1ccc(/C=N/NC(=S)N2CCN(C(=S)N/N=C/c3ccc([N+](=O)[O-])cc3)CC2)cc1	11.6	31.1	24.3	44.8	59.6	16.2	23.9	22.7	46.6	–	–	–
COC(=O)Nc1nc2ccccc2[nH]1 [CARBENDAZIM]	–	–	–	–	–	–	–	–	–	4000 (≈ 20.9 mM)	4000 (≈ 20.9 mM)	3000 (≈ 15.7 mM)
COC(=O)NC(=S)Nc1ccccc1NC(=S)NC(=O)OC [THIOPHANATE METHYL]	–	–	–	–	–	–	–	–	–	4000 (≈ 11.7 mM)	4000 (≈ 11.7 mM)	4000 (≈ 11.7 mM)
